ChEMBL document CHEMBL2169742, “Design, synthesis, and biological evaluation of novel transrepression-selective liver X receptor (LXR) ligands with 5,11-dihydro-5-methyl-11-methylene-6H-dibenz[b,e]azepin-6-one skeleton” (J Med Chem, 2012)
Active and inactive are the calls of the source. The calls are words filed in the database; no cut-off is given here.

Tests used:
[1] = target: T1, Oxysterols receptor LXR-beta (Homo sapiens, UniProt P55055); experiment: Transactivational antagonist activity at human LXRbeta transfected in HEK293 cells expressing CMX-Gal4N assessed as inhibition of T1317-induced luciferase activity after 16 hrs by reporter gene assay; type: functional, cell-based
T1 sequence (P55055 whole entry): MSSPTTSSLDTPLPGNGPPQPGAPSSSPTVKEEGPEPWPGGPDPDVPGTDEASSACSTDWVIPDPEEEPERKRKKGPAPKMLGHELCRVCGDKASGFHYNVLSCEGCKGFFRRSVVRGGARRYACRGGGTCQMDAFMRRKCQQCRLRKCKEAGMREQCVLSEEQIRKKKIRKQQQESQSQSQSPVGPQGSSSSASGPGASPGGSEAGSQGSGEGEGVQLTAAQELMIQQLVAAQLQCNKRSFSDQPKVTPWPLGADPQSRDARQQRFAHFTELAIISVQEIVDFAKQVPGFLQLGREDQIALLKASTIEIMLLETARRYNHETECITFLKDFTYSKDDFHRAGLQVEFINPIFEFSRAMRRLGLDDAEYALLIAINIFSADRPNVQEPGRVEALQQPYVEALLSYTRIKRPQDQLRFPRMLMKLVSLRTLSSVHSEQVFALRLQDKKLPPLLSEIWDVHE

[2] = target: T2, Oxysterols receptor LXR-alpha (Homo sapiens, UniProt Q13133); experiment: Transactivational agonist activity at human LXRalpha transfected in HEK293 cells expressing CMX-Gal4N assessed as luciferase activity at 30 uM after 16 hrs by reporter gene assay; type: cell-based; conditions: hek293, 16 h
T2 sequence (Q13133 whole entry): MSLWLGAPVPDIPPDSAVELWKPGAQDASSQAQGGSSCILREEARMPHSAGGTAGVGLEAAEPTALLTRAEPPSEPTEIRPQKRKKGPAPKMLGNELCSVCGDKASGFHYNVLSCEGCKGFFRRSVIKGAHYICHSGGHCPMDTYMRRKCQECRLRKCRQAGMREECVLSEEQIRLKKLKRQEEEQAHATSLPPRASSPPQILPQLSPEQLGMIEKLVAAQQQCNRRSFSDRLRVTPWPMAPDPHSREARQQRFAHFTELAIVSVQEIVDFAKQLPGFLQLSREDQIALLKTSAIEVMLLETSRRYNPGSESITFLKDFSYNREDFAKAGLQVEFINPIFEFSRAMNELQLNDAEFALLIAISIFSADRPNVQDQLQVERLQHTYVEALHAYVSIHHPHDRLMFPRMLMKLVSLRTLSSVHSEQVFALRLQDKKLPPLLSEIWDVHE

[3] = target: T2, Oxysterols receptor LXR-alpha; experiment: Transactivational antagonist activity at human LXRalpha transfected in HEK293 cells expressing CMX-Gal4N assessed as inhibition of T1317-induced luciferase activity after 16 hrs by reporter gene assay; type: functional, cell-based
[4] = target: T1, Oxysterols receptor LXR-beta; experiment: Transactivational agonist activity at human LXRbeta transfected in HEK293 cells expressing CMX-Gal4N assessed as luciferase activity at 30 uM after 16 hrs by reporter gene assay; type: cell-based; conditions: hek293, 16 h
[5] = Apparent permeability from apical to basal side of human Caco2 cells at 10 uM; type: ADME, cell-based; conditions: Caco-2
Summary of the method: (§1)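 Colchicine and ranitidine were low-permeability controls, propranolol the high-permeability control, labetalol the P-gp substrate control.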

[6] = Permeability from apical to basal side of human Caco2 cells at 10 uM; type: ADME, cell-based; conditions: Caco-2, read-out: permeability; summary of the method: as §1
[7] = Metabolic stability in human liver microsomes assessed as compound remaining at 0.1 uM by LC-MS/MS analysis; type: ADME, Microsome; conditions: read-out: Stability
Summary of the method: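 Human liver microsomes were incubated with compound at 0.1 μM. Percent parent remaining was quantified by LC/MS/MS; imipramine, propranolol, terfenadine and verapamil served as controls.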

[8] = target: Liver X receptor (Homo sapiens) (UniProt Q13133+P55055); experiment: Transrepressional activity at LXR in human TPA-activated THP1 cells assessed as inhibition of LPS-induced IL6 production at 30 uM incubated for 6 hrs prior to LPS-challenge measured after 18 hrs by ELISA; type: cell-based; conditions: THP-1
Summary of the method: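 THP-1 cells were differentiated with 10 nM TPA for 48 h, then replated at 3 × 10⁴/well. They were pretreated with sample for 6 h before LPS (100 ng/mL). Supernatant IL-6 was measured by ELISA after 18 h.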

[9] = target: T2, Oxysterols receptor LXR-alpha; experiment: Transactivational agonist activity at human LXRalpha transfected in HEK293 cells expressing CMX-Gal4N assessed as luciferase activity after 16 hrs by reporter gene assay relative to N-(4-(1,1,1,3,3,3-hexafluoro-2-hydroxypropan-2-yl)phenyl)-N-methylbenzamide; type: cell-based; conditions: read-out: Efficacy
[10] = target: T2, Oxysterols receptor LXR-alpha; experiment: Transactivational agonist activity at human LXRalpha transfected in HEK293 cells expressing CMX-Gal4N assessed as luciferase activity after 16 hrs by reporter gene assay; type: cell-based
[11] = target: T1, Oxysterols receptor LXR-beta; experiment: Transactivational agonist activity at human LXRbeta transfected in HEK293 cells expressing CMX-Gal4N assessed as luciferase activity after 16 hrs by reporter gene assay; type: cell-based
Summary of the method: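 Gal4-hLXRα or Gal4-hLXRβ chimera (15 ng) cotransfected with tk-MH100×4-luc reporter (50 ng) and CMX-β-gal (10 ng) into HEK293 cells by calcium phosphate. Luciferase was normalized to β-gal, in triplicate.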

[12] = target: T1, Oxysterols receptor LXR-beta; experiment: Transactivational agonist activity at human LXRbeta transfected in HEK293 cells expressing CMX-Gal4N assessed as luciferase activity after 16 hrs by reporter gene assay relative to N-(4-(1,1,1,3,3,3-hexafluoro-2-hydroxypropan-2-yl)phenyl)-N-methylbenzamide; type: cell-based; conditions: read-out: Efficacy
[13] = target: T3, Oxysterols receptor LXR-beta (Homo sapiens) (UniProt P55055); experiment: Transactivational antagonist activity at human LXRbeta transfected in HEK293 cells expressing CMX-Gal4N assessed as inhibition of T1317-induced luciferase activity at 30 uM after 16 hrs by reporter gene assay; type: functional, cell-based
T3 sequence (whole entry): T1 sequence (P55055 whole entry)
Summary of the method: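 Gal4-hLXRα or Gal4-hLXRβ chimera (15 ng) cotransfected with tk-MH100×4-luc reporter (50 ng) and CMX-β-gal (10 ng) into HEK293 cells by calcium phosphate. From 8 h post-transfection, cells got compound (0.1–30 μM) or DMSO for 16 h. Luciferase was normalized to β-gal, in triplicate.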

[14] = Binding affinity to GST at 1 uM after 1 hr by fluorescence polarization assay
Summary of the method: (§2)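 Fluorescence polarization binding: full-length GST-hLXRα or GST was expressed in E. coli Rosetta(DE3) (0.4 mM IPTG, 15 °C, 24 h) and purified on glutathione resin. Protein dilutions, or 1 μM protein with competitor, were incubated with fluorescent probe 23 (1 μM) for 1 h at 0 °C. Buffer was 50 mM Tris-HCl, 10 mM reduced glutathione, pH 8.0; excitation 400 nm, emission 500 nm.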

[15] = target: T4, Oxysterols receptor LXR-alpha (Homo sapiens) (UniProt Q13133); experiment: Binding affinity to human GST-tagged LXRalpha expressed in Escherichia coli BL21(DE3) at 1 uM after 1 hr by fluorescence polarization assay; summary of the method: as §2
T4 sequence (whole entry): T2 sequence (Q13133 whole entry)

[16] = target: T2, Oxysterols receptor LXR-alpha; experiment: Transactivational agonist activity at human LXRalpha transfected in HEK293 cells coexpressing CMX-Gal4N-DRIP205 assessed as DRIP205 recruitment at 10 uM after 16 hrs by mammalian two-hybrid assay; type: cell-based; conditions: hek293, 16 h
Summary of the method: (§3)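 Mammalian two-hybrid in HEK293 cells by calcium phosphate cotransfection: CMX-VP16N-hLXRα, Gal4N-fused SRC1, DRIP205, NCoR or SMRT (15 ng), tk-MH100×4-luc (50 ng) and CMX-β-gal (10 ng). Compound or DMSO added 8 h after transfection for 16 h. Luciferase was normalized to β-galactosidase, in triplicate.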

[17] = target: T4, Oxysterols receptor LXR-alpha (Homo sapiens); experiment: Transactivational antagonist activity at human LXRalpha transfected in HEK293 cells coexpressing CMX-Gal4N-NCoR assessed as NCoR recruitment after 16 hrs by reporter gene assay; type: functional, cell-based; summary of the method: as §3
[18] = tested on: Peritoneal macrophage cell; experiment: Inhibition of LPS-induced IL-6 production in LXRalpha,LXRbeta-deficient C57BL/6J mouse peritoneal macrophages at 10 uM incubated for 6 hrs prior to LPS-challenge measured after 18 hrs by ELISA; type: functional, cell-based
Summary of the method: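 Thioglycollate-elicited peritoneal macrophages came from 8–10-week LXRα/β-null mice on C57BL/6J background, harvested 4 days post-injection. They were adhered, rested 24 h and plated at 2 × 10⁵/well, then pretreated with compound 6 h before LPS 10 ng/mL. Supernatant mIL-6 was measured by ELISA after 18 h; means ± SE of ≥3 independent measurements, ANOVA.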

[19] = target: T2, Oxysterols receptor LXR-alpha; experiment: Transactivational agonist activity at human LXRalpha transfected in HEK293 cells coexpressing CMX-Gal4N-SRC1 assessed as SRC1 recruitment at 10 uM after 16 hrs by mammalian two-hybrid assay; type: cell-based; conditions: hek293, 16 h; summary of the method: as §3
[20] = target: T4, Oxysterols receptor LXR-alpha (Homo sapiens); experiment: Transactivational antagonist activity at human LXRalpha transfected in HEK293 cells coexpressing CMX-Gal4N-SMRT assessed as SMRT recruitment after 16 hrs by reporter gene assay; type: functional, cell-based; summary of the method: as §3

C=C1c2ccc(-c3cccc(CC(=O)O)c3)cc2C(=O)N(C)c2ccc(CC)cc21
IC50 [1]: 27 µM | Activity [2]: Not Active | IC50 [3]: 21 µM | Activity [4]: Not Active

C=C1c2ccccc2C(=O)N(C)c2ccc(O)cc21
Papp A→B at 10 µM [5]: ≥ 20 ×10⁻⁶ cm/s | Papp A→B at 10 µM [6]: 84.3 ×10⁻⁶ cm/s | remaining at 0.1 µM [7]: 87.8%

C=C1c2ccc(-c3ccc(C(=O)O)cc3)cc2C(=O)N(C)c2ccc(CC)cc21
inhibition [8]: inactive | IC50 [1]: 9.5 µM | Activity [2]: Not Active | IC50 [3]: 1.3 µM | Activity [4]: Not Active

CN1C(=O)c2ccccc2CCc2cc(C(O)(C(F)(F)F)C(F)(F)F)ccc21
Emax [9]: 117% | EC50 [10]: 0.91 µM | EC50 [11]: 0.26 µM | Emax [12]: 108%

C=C1c2ccccc2C(=O)N(C)c2ccc(CCCCCCCCCCCC)cc21
inhibition [8]: inactive | IC50 [1]: > 30 µM | Activity [2]: Not Active | IC50 [3]: > 30 µM | Activity [4]: Not Active

C=C1c2ccccc2C(=O)N(C)c2ccc(C(=O)O)cc21
IC50 [1]: 26 µM | Activity [2]: Not Active | IC50 [3]: 14 µM | Activity [4]: Not Active

CN(C(=O)c1ccccc1)c1ccc(C(O)(C(F)(F)F)C(F)(F)F)cc1
Emax [9]: 100% | EC50 [10]: 0.63 µM | EC50 [11]: 0.18 µM | Emax [12]: 100%

C=C1c2ccccc2C(=O)N(C)c2ccc(CO)cc21
IC50 [1]: > 10 µM | Activity [2]: Not Active | IC50 [3]: > 10 µM | Activity [4]: Not Active

C=C1c2ccccc2C(=O)N(C)c2ccc(CCCCCC)cc21
IC50 [1]: > 10 µM | Activity [2]: Not Active | IC50 [3]: > 10 µM | Activity [4]: Not Active

C=C1c2ccccc2C(=O)N(C)c2ccc(C)cc21
IC50 [1]: > 10 µM | Activity [2]: Not Active | IC50 [3]: > 10 µM | Activity [4]: Not Active

Cn1c(=O)c2ccccc2c2cc(C(O)(C(F)(F)F)C(F)(F)F)ccc21
inhibition [13]: inactive | inhibition [8]: inactive | Activity [2]: Not Active | IC50 [3]: 4.1 µM | Activity [4]: Not Active

COc1ccc(CCc2ccc(N3C(=O)c4ccc(N(C)C)cc4C3=O)cc2)cc1
Activity [14]: inactive | Activity [15]: Active

C=C1c2ccc(-c3ccc(CC(=O)O)cc3)cc2C(=O)N(C)c2ccc(CC)cc21
IC50 [1]: 15 µM | Activity [2]: Not Active | IC50 [3]: 2.2 µM | Activity [4]: Not Active

C=C1c2ccccc2C(=O)N(C)c2ccccc21
inhibition [8]: inactive | IC50 [1]: > 10 µM | IC50 [3]: > 10 µM

C=C1c2ccccc2C(=O)N(C)c2ccc(C(C)(C)C)cc21
IC50 [1]: > 10 µM | Activity [16]: Toxic | Activity [17]: Dose-dependent effect | Activity [2]: Not Active | inhibition [18]: inactive | Activity [19]: Toxic | IC50 [3]: 5.4 µM | Activity [20]: Dose-dependent effect | Activity [4]: Not Active

CN1C(=O)c2ccccc2Oc2cc(C(O)(C(F)(F)F)C(F)(F)F)ccc21
Emax [9]: 12% | EC50 [10]: 4.2 µM | EC50 [11]: 2.7 µM | Emax [12]: 49%

C=C1c2ccc(-c3cccc(C(=O)O)c3)cc2C(=O)N(C)c2ccc(CC)cc21
inhibition [8]: inactive | IC50 [1]: > 30 µM | Activity [2]: Not Active | IC50 [3]: > 30 µM | Activity [4]: Not Active

C=C1c2ccccc2C(=O)N(C)c2ccc(N)cc21
IC50 [1]: 27 µM | Activity [2]: Not Active | IC50 [3]: 19 µM | Activity [4]: Not Active

C=C1c2ccccc2C(=O)N(C)c2ccc(C(C)=O)cc21
IC50 [1]: 7.5 µM | Activity [2]: Not Active | IC50 [3]: 4.9 µM | Activity [4]: Not Active

[CH2-]c1c2ccccc2c(=O)[n+](C)c2ccc([N+](=O)[O-])cc12
IC50 [1]: 13 µM | Activity [2]: Not Active | IC50 [3]: 6.1 µM | Activity [4]: Not Active

C=C1c2ccccc2C(=O)N(C)c2ccc(C(C)C)cc21
IC50 [1]: > 10 µM | Activity [2]: Not Active | IC50 [3]: 1.7 µM | Activity [4]: Not Active
